Assay results as given in article PMC12091843 (Chemmedchem, 2025).
≈ marks a conversion by molar mass, not a printed value. Read-outs that look alike come from different tables or passages of the source.

Experiments:
[1] = target: AB ATP synthase (UniProt A3M139+B2I0Z6); assay type: biochemical, Acinetobacter baumannii; details: for Inhibition of AB ATP synthase (in words): even at high / highest concentrations tested
[2] = target: PA ATP synthase (Pseudomonas aeruginosa, UniProt Q9HT14+Q9HT15); experiment: biochemical; details: for Inhibition of PA ATP synthase (in words): even at high / highest concentrations tested
[3] = test system: MT ATP synthase; details: cited from earlier work
[4] = test system: AB 17978; experiment: Broth microdilution antibacterial activity; assay type: cell-based; details: Acinetobacter baumannii, read-out: MIC AB 17978
[5] = test system: PA 2108 (MDR); experiment: Broth microdilution antibacterial activity; assay type: cell-based, Pseudomonas aeruginosa; details: for MIC: Pseudomonas aeruginosa; for Antibacterial activity against PA (in words): highest concentration tested
[6] = test system: AB 1605 (MDR); experiment: Broth microdilution antibacterial activity; assay type: cell-based; details: Acinetobacter baumannii, read-out: MIC AB 1605 (MDR)
[7] = test system: AB (17978 and 1605); experiment: Broth microdilution antibacterial activity, AB strains summarised in the text; assay type: cell-based, Acinetobacter baumannii; details: for Antibacterial activity against AB strains (in words): highest concentration tested; for MIC: Acinetobacter baumannii, read-out: MICs against AB, one or both strains tested
[8] = test system: PA ETC; experiment: Inhibition of NADH-driven H+ pumping of the ETC in PA inverted vesicles; assay type: biochemical, Pseudomonas aeruginosa
How it was run: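 Inverted inner-membrane vesicles came from P. aeruginosa ATCC 9027 (LB, 37°C, 150 rpm, late exponential). Cells were homogenizer-lysed in Tris-HCl pH 7.5/MgCl2/glycerol buffer, cleared at 9,000 x g, and vesicles pelleted at 169,000 x g. Assay used vesicles at 0.5 mg/mL in HEPES/300 mM KCl pH 7.5 with ACMA and test compound in DMSO. NADH to 0.8 mM started pumping; nigericin stopped it. Fluorescence Ex 415/Em 485 nm; percent quenching normalized to no-inhibitor control.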

Row | SMILES | MIC [4] | MIC ([5]; read-out: MIC PA 2108 (MDR)) | MIC [6] | MIC [7] | further results
1 | COc1nc2ccc(Br)cc2cc1[C@@H](c1ccccc1)[C@@](O)(CCN(C)C)c1cccc2ccccc12 [BDQ, bedaquiline, reference compound] | – | – | – | – | Inhibition of AB ATP synthase (in words) [1]: does not fully inhibit; Inhibition of PA ATP synthase (in words) [2]: does not fully inhibit; Potency against MT ATP synthase (in words) [3]: nanomolar potency
2 | O=C(N[C@H](CO)[C@H](O)c1ccc([N+](=O)[O-])cc1)C(Cl)Cl [Chloramphenicol, reference compound] | 64 µg/mL (≈ 198 µM) | 64 µg/mL (≈ 198 µM) | – | – | –
3 | c1ccc(CSc2nc3ccccc3cc2CNCc2ccc(N3CCCCC3)cc2)cc1 [WSA248, 1‐(2‐(benzylthio)quinolin‐3‐yl)‐N‐(4‐(piperidin‐1‐yl)benzyl)methanamine] | > 128 µg/mL | > 128 µg/mL | > 128 µg/mL | – | Inhibition of AB ATP synthase (in words) [1]: no significant inhibition; Inhibition of PA ATP synthase (in words) [2]: no significant inhibition; Antibacterial activity against PA (in words) [5]: inactive; Antibacterial activity against AB strains (in words) [7]: inactive
4 | c1ccc(CSc2nc3ccccc3cc2CNCc2ccc(CN3CCCC3)cc2)cc1 [WSA249, 1‐(2‐(benzylthio)quinolin‐3‐yl)‐N‐(4‐(pyrrolidin‐1‐ylmethyl)benzyl)methanamine] | 32 µg/mL (≈ 70.5 µM) | 16 µg/mL (≈ 35.3 µM) | 64 µg/mL (≈ 141 µM) | – | MIC ([5]; read-out: MIC against MDR PA): 16 µg/mL (≈ 35.3 µM)
5 | CN1CCN(CCNCc2cc3ccccc3nc2SCc2ccccc2)CC1 [WSA250, N‐((2‐(benzylthio)quinolin‐3‐yl)methyl)‐2‐(4‐methylpiperazin‐1‐yl)ethan‐1‐amine] | 64 µg/mL (≈ 157 µM) | 64 µg/mL (≈ 157 µM) | 128 µg/mL (≈ 315 µM) | – | –
6 | CCN1CCC(CCNCc2cc3cc(OC)c(OC)c(OC)c3nc2SCc2ccccc2)CC1 [WSA251, N‐((2‐(benzylthio)‐6,7,8‐trimethoxyquinolin‐3‐yl)methyl)‐2‐(1‐ethylpiperidin‐4‐yl)ethan‐1‐amine] | 128 µg/mL (≈ 251 µM) | 128 µg/mL (≈ 251 µM) | > 128 µg/mL | – | Fold less potent than WSA236 against PA (antibacterial) ([5]; MIC comparison): 4 fold; Fold less potent than WSA236 against AB (antibacterial) ([7]; MIC comparison): 2 fold
7 | COc1cc2cc(CNCCC3CCN(C4CCCC4)CC3)c(SCc3ccccc3)nc2c(OC)c1OC [WSA252, N‐((2‐(benzylthio)‐6,7,8‐trimethoxyquinolin‐3‐yl)methyl)‐2‐(1‐cyclopentylpiperidin‐4‐yl)ethan‐1‐amine] | 64 µg/mL (≈ 116 µM) | 64 µg/mL (≈ 116 µM) | – | – | –
8 | COc1cc2cc(CNCCN3CCN(C)CC3)c(SCc3ccccc3)nc2c(OC)c1OC [WSA253, N‐((2‐(benzylthio)‐6,7,8‐trimethoxyquinolin‐3‐yl)methyl)‐2‐(4‐methylpiperazin‐1‐yl)ethan‐1‐amine] | 128 µg/mL (≈ 258 µM) | 128 µg/mL (≈ 258 µM) | > 128 µg/mL | – | Fold improvement of IC50 for AB by trimethoxy modification [1]: 3 fold; Fold worsening of IC50 for PA by trimethoxy modification [2]: ~3 fold
9 | CCN1CCC(CCNCc2cc3cc(Br)ccc3nc2SCc2ccccc2)CC1 [WSA254, N‐((2‐(benzylthio)‐6‐bromoquinolin‐3‐yl)methyl)‐2‐(1‐ethylpiperidin‐4‐yl)ethan‐1‐amine] | 16 µg/mL (≈ 32.1 µM) | 32 µg/mL (≈ 64.2 µM) | – | 8 to 16 µg/mL (≈ 16 to 32.1 µM) | –
10 | Brc1ccc2nc(SCc3ccccc3)c(CNCCC3CCN(C4CCCC4)CC3)cc2c1 [WSA255, N‐((2‐(benzylthio)‐6‐bromoquinolin‐3‐yl)methyl)‐2‐(1‐cyclopentylpiperidin‐4‐yl)ethan‐1‐amine] | 16 µg/mL (≈ 29.7 µM) | 32 µg/mL (≈ 59.4 µM) | – | 8 to 16 µg/mL (≈ 14.9 to 29.7 µM) | IC50 [2]: 427 nM; Fold less potent against the ETC compared to ATP synthase ([8]; PA ETC IC50 versus PA ATP synthase IC50): more than 7 fold; PA ETC IC50 ([8]; PA vesicles, dose response fit): 1.7 µg/mL
11 | Brc1ccc2nc(SCc3ccccc3)c(CNCc3ccc(CN4CCCC4)cc3)cc2c1 [WSA256, 1‐(2‐(benzylthio)‐6‐bromoquinolin‐3‐yl)‐N‐(4‐(pyrrolidin‐1‐ylmethyl)benzyl)methanamine] | > 128 µg/mL | > 128 µg/mL | > 128 µg/mL | – | Antibacterial activity against PA (in words) [5]: inactive; Antibacterial activity against AB strains (in words) [7]: inactive
12 | CN1CCN(CCNCc2cc3cc(Br)ccc3nc2SCc2ccccc2)CC1 [WSA257, N‐((2‐(benzylthio)‐6‐bromoquinolin‐3‐yl)methyl)‐2‐(4‐methylpiperazin‐1‐yl)ethan‐1‐amine] | 8 µg/mL (≈ 16.5 µM) | 16 µg/mL (≈ 33 µM) | 16 µg/mL (≈ 33 µM) | 8 to 16 µg/mL (≈ 16.5 to 33 µM) | IC50 [2]: 268 nM; MIC ([5]; read-out: MIC against MDR PA): 16 µg/mL (≈ 33 µM)
13 | CCN1CCC(CCNCc2cc3cc(-c4ccccc4)ccc3nc2SCc2ccccc2)CC1 [WSA261, N‐((2‐(benzylthio)‐6‐phenylquinolin‐3‐yl)methyl)‐2‐(1‐ethylpiperidin‐4‐yl)ethan‐1‐amine] | 8 µg/mL (≈ 16.1 µM) | 64 µg/mL (≈ 129 µM) | 16 µg/mL (≈ 32.3 µM) | 8 to 16 µg/mL (≈ 16.1 to 32.3 µM) | –
14 | c1ccc(CSc2nc3ccc(-c4ccccc4)cc3cc2CNCCC2CCN(C3CCCC3)CC2)cc1 [WSA262, N‐((2‐(benzylthio)‐6‐phenylquinolin‐3‐yl)methyl)‐2‐(1‐cyclopentylpiperidin‐4‐yl)ethan‐1‐amine] | 32 µg/mL (≈ 59.7 µM) | 64 µg/mL (≈ 119 µM) | – | – | –
15 | c1ccc(CSc2nc3ccc(-c4ccccc4)cc3cc2CNCc2ccc(CN3CCCC3)cc2)cc1 [WSA269, 1‐(2‐(benzylthio)‐6‐phenylquinolin‐3‐yl)‐N‐(4‐(pyrrolidin‐1‐ylmethyl)benzyl)methanamine] | > 128 µg/mL | > 128 µg/mL | > 128 µg/mL | – | Antibacterial activity against PA (in words) [5]: inactive; Antibacterial activity against AB strains (in words) [7]: inactive
16 | CN1CCN(CCNCc2cc3cc(-c4ccccc4)ccc3nc2SCc2ccccc2)CC1 [WSA270, N‐((2‐(benzylthio)‐6‐phenylquinolin‐3‐yl)methyl)‐2‐(4‐methylpiperazin‐1‐yl)ethan‐1‐amine] | 16 µg/mL (≈ 33.1 µM) | 32 µg/mL (≈ 66.3 µM) | – | 8 to 16 µg/mL (≈ 16.6 to 33.1 µM) | –
